From ChEMBL document CHEMBL4602700, “Discovery of WD Repeat-Containing Protein 5 (WDR5)-MYC Inhibitors Using Fragment-Based Methods and Structure-Based Design” (J Med Chem, 2020)
Activity calls are given as the source filed them. The rule behind the calls is not given here.

Key:
[1] = biological target: T1, WD repeat-containing protein 5 (Homo sapiens, UniProt P61964); experiment: Binding affinity to recombinant human His/FLAG-tagged WDR5 (22 to 334 residues) expressed in Escherichia coli expression system using FITC-AHx-SEEEIDVVSV as substrate by fluorescence polarization assay
[2] = biological target: T1, WD repeat-containing protein 5; experiment: Inhibition of WDR5 in human HEK293T cells assessed as reduction in WDR5-MYC interaction at 5 uM incubated for 24 hrs by immunoprecipitation analysis; type: cell-based; settings: HEK-293T
In short: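 Intact HEK293 cells (WDR5-FLAG/c-MYC-HA) at ~70% confluence, PBS-washed, treated 24 h with 5 μM compound in OptiMEM; lysates α-FLAG immunoprecipitated overnight at 4 °C, MYC co-precipitation immunoblotted, input blotted for MYC levels; normalized to vehicle; minimum two biological repeats.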

[3] = biological target: MLL1-ASH2L/RbBP5/WDR5/DPY30 (Homo sapiens) (UniProt P61964+Q03164+Q9UBL3+Q15291+Q9C005); experiment: Inhibition of MLL1/WDR5/RBBP5/ASH2L/DPY30 complex (unknown origin) assessed as reduction in histone methyltransferase activity; type: protein assay
[4] = biological target: T1, WD repeat-containing protein 5; experiment: Inhibition of N-terminal FLAG-tagged human full-length WDR5 expressed in HEK293T cells harboring human C-terminal HA-tagged c-MYC assessed as reduction in WDR5-MYC interaction at 50 uM by immunoprecipitation analysis; settings: HEK-293T
[5] = biological target: T1, WD repeat-containing protein 5; experiment: Inhibition of N-terminal FLAG-tagged human full-length WDR5 expressed in HEK293T cells harboring human C-terminal HA-tagged c-MYC assessed as reduction in MYC recruitment C7orf40 binding site at 20 uM incubated for 10 hrs by chromatin immunoprecipitation analysis; type: cell-based; settings: HEK-293T
In short: (§1)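 HEK293 cells expressing HA-MYC and GFP grown to ~70% confluence, PBS-washed, treated 10 h in OptiMEM. Crosslinked 1% formaldehyde 10 min at room temperature, quenched with 125 mM glycine. Sonicated chromatin, α-HA ChIP; qPCR percent input against a 30-fold dilution of decrosslinked chromatin. One-tailed t-test; minimum three independent biological repeats.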

[6] = biological target: T1, WD repeat-containing protein 5; experiment: Inhibition of N-terminal FLAG-tagged human full-length WDR5 expressed in HEK293T cells harboring human C-terminal HA-tagged c-MYC assessed as reduction in MYC recruitment RNPS1 binding site at 20 uM incubated for 10 hrs by chromatin immunoprecipitation analysis; type: cell-based; settings: HEK-293T; in short: as §1
[7] = biological target: T1, WD repeat-containing protein 5; experiment: Inhibition of N-terminal FLAG-tagged human full-length WDR5 expressed in HEK293T cells harboring human C-terminal HA-tagged c-MYC assessed as reduction in MYC recruitment RPS14 binding site at 20 uM incubated for 10 hrs by chromatin immunoprecipitation analysis; type: cell-based; settings: HEK-293T; in short: as §1
[8] = biological target: T1, WD repeat-containing protein 5; experiment: Inhibition of N-terminal FLAG-tagged human full-length WDR5 expressed in HEK293T cells harboring human C-terminal HA-tagged c-MYC assessed as reduction in MYC recruitment RPL5 binding site at 20 uM incubated for 10 hrs by chromatin immunoprecipitation analysis; type: cell-based; settings: HEK-293T; in short: as §1
[9] = biological target: T1, WD repeat-containing protein 5; experiment: Inhibition of N-terminal FLAG-tagged human full-length WDR5 expressed in HEK293T cells harboring human C-terminal HA-tagged c-MYC assessed as reduction in MYC recruitment ZFPM1 binding site at 20 uM incubated for 10 hrs by chromatin immunoprecipitation analysis; type: cell-based; settings: HEK-293T; in short: as §1
[10] = biological target: T1, WD repeat-containing protein 5; experiment: Inhibition of N-terminal FLAG-tagged human full-length WDR5 expressed in HEK293T cells harboring human C-terminal HA-tagged c-MYC assessed as reduction in MYC recruitment […] binding site at 20 uM incubated for 10 hrs by chromatin immunoprecipitation analysis; type: cell-based; settings: HEK-293T; in short: as §1

O=S(=O)(Nc1cn(CC2CC2)cn1)c1cc(Br)cc(Cl)c1O
Kd [1]: 2.1 µM

CCOC(=O)c1nc(NS(=O)(=O)c2cc(Br)cc(Cl)c2O)cn1C1CCCC1
inhibition [2]: Active
inhibition [3]: Active
inhibition [4]: Active

O=S(=O)(Nc1cn(C2CCCC2)cn1)c1cc(Br)cc(Cl)c1O
Kd [1]: 0.4 µM
inhibition [2]: Active
inhibition [4]: Active

O=C(c1nc(NS(=O)(=O)c2cc(Br)cc(Cl)c2O)cn1C1CCCC1)N1CCC(C2CCCN2)CC1 (configuration not stated)
Kd [1]: 5 µM

CS(=O)(=O)c1nc(NS(=O)(=O)c2cc(Br)cc(Cl)c2O)cn1C1CCCC1
inhibition [2]: Active
inhibition [5]: Active
inhibition [6]: Active
inhibition [7]: Active
inhibition [8]: Active
inhibition [9]: inactive
inhibition [10]: inactive
inhibition [3]: Active
inhibition [4]: Active

O=S(=O)(Nc1cn(C(C2CC2)C2CC2)cn1)c1cc(Br)cc(Cl)c1O
Kd [1]: 1.2 µM

O=S(=O)(Nc1cn(CC2CCCO2)cn1)c1cc(Br)cc(Cl)c1O (configuration not stated)
Kd [1]: 8 µM

O=S(=O)(Nc1cn(C2CCNC2)cn1)c1cc(Br)cc(Cl)c1O (configuration not stated)
Kd [1]: 11 µM

O=S(=O)(Nc1cnn(C2CCCC2)c1)c1cc(Br)cc(Cl)c1O
inhibition [2]: inactive
inhibition [3]: Active
inhibition [4]: Active

O=S(=O)(Nc1nc2ccccc2s1)c1cc(Br)cc(Cl)c1O
Kd [1]: 32 µM

CNC(=O)c1nc(NS(=O)(=O)c2cc(Br)cc(Cl)c2O)cn1C1CCCC1
inhibition [2]: Active
inhibition [3]: Active
inhibition [4]: Active
